In ChEMBL document CHEMBL1147217, “ent-Kaurane diterpenoids from croton tonkinensis inhibit LPS-induced NF-kappaB activation and NO production” (J Nat Prod, 2003):

Columns and labels:
[1] = (§1) Inhibition of LPS-induced NF-kappaB activation in mouse RAW264.7 cells after 24 hrs by SEAP reporter assay; type: cell-based; settings: RAW264.7, 24 h
Summary of the method: (§2)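 RAW264.7 cells carrying a reporter plasmid with eight κB copies driving SEAP; seeded 5 × 10^4 cells/well, 3 h at 37 °C, then test agent at various concentrations plus LPS (1 µg/mL) for 24 h. Supernatant heated 65 °C 5 min, mixed with SEAP buffer (diethanolamine, MgCl2, L-homoarginine) 10 min 37 °C, then p-nitrophenyl phosphate at 37 °C; A405. IC50 values; means ± SD of six independent experiments.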

[2] = tested on: RAW264.7; test: as §1; type: cell-based; summary of the method: as §2
[3] = tested on: RAW264.7; test: Cytotoxicity against mouse RAW264.7 cells upto 3 uM by MTT assay; type: cell-based
[4] = tested on: RAW264.7; test: Inhibition of LPS-induced NO production in mouse RAW264.7 cells after 24 hrs by Griess method; type: functional, cell-based; settings: RAW264.7, 24 h
Summary of the method: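 RAW264.7 cells at 1 × 10^5 cells/well, 3 h incubation, then LPS (1 µg/mL) for 24 h with or without test agent. Supernatant nitrite measured as NO readout by Griess reaction (equal volume of 0.1% N-(1-naphthyl)ethylenediamine/1% sulfanilamide in 5% phosphoric acid); absorbance 570 nm. IC50 values; means ± SD of six independent experiments.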

| Compound | IC50 [1] [nM] | IC50 [4] [nM] | Activity [2] | Activity [3] |
| --- | --- | --- | --- | --- |
| C=C1C(=O)[C@@]23[C@H](O)C[C@@H]4C(C)(C)CCC[C@@]4(C)[C@@H]2CC[C@@H]1[C@H]3O | 110 | 260 | Dose-dependent effect | Non-toxic |
| N=C(N)NN [PIMAGEDINE] | – | 4060 | – | – |
| C=C1C(=O)[C@@]23[C@H](O)C[C@@H]4C(C)(C)CC[C@@H](OC(C)=O)[C@@]4(C)[C@@H]2CC[C@@H]1[C@H]3O | 420 | 470 | Dose-dependent effect | Non-toxic |
| C=C1C(=O)[C@]23C[C@H]1CC[C@H]2[C@]1(C)CCC[C@](C)(COC(C)=O)[C@H]1C[C@H]3O | 100 | 210 | Dose-dependent effect | Non-toxic |

Now from value to molecule, other results behind:

| IC50 [1] [nM] | IC50 [4] [nM] | Compound | Activity [2] | Activity [3] |
| --- | --- | --- | --- | --- |
| 70 | 150 | C=C1C(=O)[C@@]23[C@H](O)C[C@@H]4[C@@](C)(COC(C)=O)CCC[C@@]4(C)[C@@H]2CC[C@@H]1[C@H]3O | Dose-dependent effect | Non-toxic |
| 2340 | 2010 | C=C1C(=O)O[C@@H]2C3O[C@]3(C)CC/C=C(\C)CC[C@@H]12 (some centres undefined) | – | – |
